Measured values published in ChEMBL document CHEMBL4334471, “Discovery of 1,8-disubstituted-[1,2,3]triazolo[4,5-c]quinoline derivatives as a new class of Hippo signaling pathway inhibitors” (Bioorg Med Chem Lett, 2019).

How the values were obtained:
[1] = target: DNA-dependent protein kinase catalytic subunit (Homo sapiens) (UniProt P78527); experiment: Inhibition of human DNA-PK assessed as residual activity at 10 uM using GST-cMyc-p53 as substrate measured after 40 mins by fluorescence assay relative to control
Sequence of DNA-dependent protein kinase catalytic subunit (Homo sapiens) (P78527 whole entry): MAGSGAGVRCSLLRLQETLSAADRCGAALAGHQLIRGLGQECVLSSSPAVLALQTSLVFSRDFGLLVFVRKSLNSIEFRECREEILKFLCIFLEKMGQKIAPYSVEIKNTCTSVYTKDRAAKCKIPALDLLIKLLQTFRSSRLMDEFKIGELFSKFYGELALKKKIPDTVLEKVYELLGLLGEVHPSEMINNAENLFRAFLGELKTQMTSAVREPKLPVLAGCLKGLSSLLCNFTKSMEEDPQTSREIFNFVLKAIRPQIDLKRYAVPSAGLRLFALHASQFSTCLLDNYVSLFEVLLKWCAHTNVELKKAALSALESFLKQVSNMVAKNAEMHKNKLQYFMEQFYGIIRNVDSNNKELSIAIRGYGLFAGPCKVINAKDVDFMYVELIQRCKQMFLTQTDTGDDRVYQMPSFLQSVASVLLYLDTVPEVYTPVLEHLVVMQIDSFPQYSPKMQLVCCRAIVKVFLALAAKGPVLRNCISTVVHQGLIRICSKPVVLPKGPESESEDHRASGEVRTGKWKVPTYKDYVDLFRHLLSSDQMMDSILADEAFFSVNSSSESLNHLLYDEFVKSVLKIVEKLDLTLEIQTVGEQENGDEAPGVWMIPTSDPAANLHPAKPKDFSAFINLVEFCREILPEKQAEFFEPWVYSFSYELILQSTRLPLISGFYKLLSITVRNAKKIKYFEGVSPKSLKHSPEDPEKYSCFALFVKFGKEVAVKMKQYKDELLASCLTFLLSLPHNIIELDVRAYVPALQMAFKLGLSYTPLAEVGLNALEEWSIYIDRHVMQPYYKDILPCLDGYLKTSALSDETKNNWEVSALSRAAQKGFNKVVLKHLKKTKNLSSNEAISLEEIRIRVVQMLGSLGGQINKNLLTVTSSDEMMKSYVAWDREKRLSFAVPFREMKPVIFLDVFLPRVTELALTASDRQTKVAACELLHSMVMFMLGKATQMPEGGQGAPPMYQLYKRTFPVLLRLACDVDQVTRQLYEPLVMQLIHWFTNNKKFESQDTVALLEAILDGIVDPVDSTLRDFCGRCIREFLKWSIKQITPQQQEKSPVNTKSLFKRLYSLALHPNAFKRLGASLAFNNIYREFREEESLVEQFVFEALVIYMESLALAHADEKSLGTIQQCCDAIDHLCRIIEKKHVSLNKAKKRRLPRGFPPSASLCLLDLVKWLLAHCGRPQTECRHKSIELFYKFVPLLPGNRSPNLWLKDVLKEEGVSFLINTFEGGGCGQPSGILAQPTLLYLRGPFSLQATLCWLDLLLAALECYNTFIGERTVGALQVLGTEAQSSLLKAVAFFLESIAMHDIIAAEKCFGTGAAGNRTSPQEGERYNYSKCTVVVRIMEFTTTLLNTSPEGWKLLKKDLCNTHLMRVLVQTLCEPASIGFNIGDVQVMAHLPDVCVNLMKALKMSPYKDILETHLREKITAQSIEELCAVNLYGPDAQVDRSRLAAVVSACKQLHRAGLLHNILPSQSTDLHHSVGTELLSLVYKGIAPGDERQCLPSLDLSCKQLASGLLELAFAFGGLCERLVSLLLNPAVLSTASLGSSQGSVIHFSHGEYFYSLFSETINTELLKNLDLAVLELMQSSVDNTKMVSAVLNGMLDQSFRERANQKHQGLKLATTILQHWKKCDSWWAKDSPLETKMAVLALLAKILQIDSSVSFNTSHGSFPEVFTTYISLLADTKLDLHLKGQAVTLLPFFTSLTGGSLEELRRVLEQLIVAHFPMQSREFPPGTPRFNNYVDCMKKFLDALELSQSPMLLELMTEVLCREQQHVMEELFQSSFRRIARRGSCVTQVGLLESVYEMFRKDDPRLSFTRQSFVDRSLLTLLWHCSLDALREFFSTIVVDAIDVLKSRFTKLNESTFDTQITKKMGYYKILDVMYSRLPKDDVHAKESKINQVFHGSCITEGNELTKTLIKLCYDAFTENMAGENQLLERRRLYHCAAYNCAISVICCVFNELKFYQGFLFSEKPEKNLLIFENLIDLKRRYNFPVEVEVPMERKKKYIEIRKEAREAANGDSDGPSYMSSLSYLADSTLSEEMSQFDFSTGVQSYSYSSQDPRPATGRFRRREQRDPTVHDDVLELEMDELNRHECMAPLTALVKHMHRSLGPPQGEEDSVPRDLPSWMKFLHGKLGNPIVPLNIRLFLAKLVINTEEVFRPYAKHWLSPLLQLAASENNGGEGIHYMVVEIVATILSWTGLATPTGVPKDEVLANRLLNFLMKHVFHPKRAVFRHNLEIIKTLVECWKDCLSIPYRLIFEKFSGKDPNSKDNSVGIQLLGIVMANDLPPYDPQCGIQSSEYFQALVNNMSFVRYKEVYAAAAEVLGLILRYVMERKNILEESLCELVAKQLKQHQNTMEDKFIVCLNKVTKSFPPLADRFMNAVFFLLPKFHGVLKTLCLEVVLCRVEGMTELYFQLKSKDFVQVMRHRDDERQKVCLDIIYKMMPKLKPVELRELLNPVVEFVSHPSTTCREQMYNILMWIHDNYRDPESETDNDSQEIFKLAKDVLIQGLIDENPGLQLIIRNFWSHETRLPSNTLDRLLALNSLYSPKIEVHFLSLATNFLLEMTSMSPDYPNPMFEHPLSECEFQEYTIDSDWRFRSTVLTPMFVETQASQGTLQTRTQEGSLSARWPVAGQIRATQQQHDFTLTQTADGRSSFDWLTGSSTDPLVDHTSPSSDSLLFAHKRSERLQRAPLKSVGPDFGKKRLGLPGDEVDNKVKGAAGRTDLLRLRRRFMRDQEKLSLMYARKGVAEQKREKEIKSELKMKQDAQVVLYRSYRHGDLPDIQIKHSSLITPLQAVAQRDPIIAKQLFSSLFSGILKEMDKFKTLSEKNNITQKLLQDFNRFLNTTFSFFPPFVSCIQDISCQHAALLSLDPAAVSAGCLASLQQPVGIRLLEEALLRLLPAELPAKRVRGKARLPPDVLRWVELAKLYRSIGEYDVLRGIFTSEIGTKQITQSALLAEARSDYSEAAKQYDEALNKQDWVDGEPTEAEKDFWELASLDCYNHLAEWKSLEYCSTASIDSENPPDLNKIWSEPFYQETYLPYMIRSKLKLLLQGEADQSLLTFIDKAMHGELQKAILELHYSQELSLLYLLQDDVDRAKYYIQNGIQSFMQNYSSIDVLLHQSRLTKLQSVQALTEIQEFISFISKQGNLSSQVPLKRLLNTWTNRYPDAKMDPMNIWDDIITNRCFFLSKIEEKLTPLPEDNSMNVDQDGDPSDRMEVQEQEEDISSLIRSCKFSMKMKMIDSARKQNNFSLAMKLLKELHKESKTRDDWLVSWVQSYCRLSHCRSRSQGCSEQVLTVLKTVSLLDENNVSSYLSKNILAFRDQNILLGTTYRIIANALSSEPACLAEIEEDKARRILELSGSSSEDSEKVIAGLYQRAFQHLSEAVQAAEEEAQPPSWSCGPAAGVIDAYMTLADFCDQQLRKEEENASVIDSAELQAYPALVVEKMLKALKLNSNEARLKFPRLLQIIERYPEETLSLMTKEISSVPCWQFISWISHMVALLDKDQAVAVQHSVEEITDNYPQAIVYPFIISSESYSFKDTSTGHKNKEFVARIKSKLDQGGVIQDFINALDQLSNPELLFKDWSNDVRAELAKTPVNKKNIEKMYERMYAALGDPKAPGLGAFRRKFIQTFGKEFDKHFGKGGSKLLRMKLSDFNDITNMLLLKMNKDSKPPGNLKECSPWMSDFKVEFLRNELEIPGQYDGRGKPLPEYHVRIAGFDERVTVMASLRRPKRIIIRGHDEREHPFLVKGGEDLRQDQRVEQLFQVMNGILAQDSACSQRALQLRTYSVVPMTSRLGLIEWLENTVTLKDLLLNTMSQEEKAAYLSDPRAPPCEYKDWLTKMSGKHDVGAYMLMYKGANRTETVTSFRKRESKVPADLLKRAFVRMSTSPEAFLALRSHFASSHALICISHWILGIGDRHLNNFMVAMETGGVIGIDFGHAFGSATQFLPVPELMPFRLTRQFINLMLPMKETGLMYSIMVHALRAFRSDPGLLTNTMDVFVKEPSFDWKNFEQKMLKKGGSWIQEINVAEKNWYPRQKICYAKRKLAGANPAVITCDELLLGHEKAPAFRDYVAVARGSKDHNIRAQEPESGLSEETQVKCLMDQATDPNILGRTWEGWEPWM

[2] = target: Ribosomal protein S6 kinase alpha-2 (Homo sapiens) (UniProt Q15349); experiment: Inhibition of recombinant full length human Rsk3 assessed as residual activity at 10 uM using KKKNRTLSVA as substrate incubated for 40 mins in presence of [gamma33P]ATP by scintillation counting based radiometry assay relative to control
[3] = target: Serine/threonine-protein kinase ULK1 (Homo sapiens) (UniProt O75385); experiment: Inhibition of recombinant human ULK1 (1 to 314 residues) assessed as residual activity at 10 uM using casein as substrate incubated for 40 mins in presence of [gamma33P]ATP by scintillation counting based radiometry assay relative to control
[4] = target: Cyclin-dependent kinase 13/Cyclin-K (Homo sapiens) (UniProt Q14004+O75909); experiment: Inhibition of recombinant full length human CDK13/cyclinK assessed as residual activity at 10 uM using RSRSRSRSRSRSR as substrate incubated for 40 mins in presence of [gamma-33ATP] by scintillation counting based radiometry assay relative to control; type: protein-complex assay
[5] = target: Tyrosine-protein kinase CSK (Homo sapiens) (UniProt P41240); experiment: Inhibition of recombinant human CSK assessed as residual activity at 10 uM poly(Glu, Tyr) 4:1 as substrate incubated 40 mins in presence of [gamma-33ATP] by scintillation counting based radiometry assay relative to control
[6] = target: Vascular endothelial growth factor receptor 2 (Homo sapiens) (UniProt P35968); experiment: Inhibition of human KDR (790 to end residues) assessed as residual activity at 10 uM using myelin basic protein as substrate after 40 mins by [gamma-33ATP] radiometric assay relative to control
[7] = target: Serine/threonine-protein kinase 4 (Homo sapiens, UniProt Q13043); experiment: Inhibition of recombinant full-length human MST1 assessed as residual activity using KKSRGDYMTMQIG as substrate measured after 40 mins in presence of [gamma33P]ATP by scintillation counting based radiometry assay
Outline: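 Outsourced kinase profiling of MST1 by a commercial service (Eurofins); activity reported as mean ± SEM of 2 replicates.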

[8] = target: BDNF/NT-3 growth factors receptor (Homo sapiens) (UniProt Q16620); experiment: Inhibition of recombinant human TRKB (455 to end residues) assessed as residual activity at 10 uM using poly(Glu, Tyr) 4:1 as substrate incubated for 40 mins in presence of [gamma33P]ATP by scintillation counting based radiometry assay relative to control
[9] = target: Serine/threonine-protein kinase PLK2 (Homo sapiens) (UniProt Q9NYY3); experiment: Inhibition of recombinant human SNK (65 to 409 residues) assessed as residual activity at 10 uM using casein as substrate incubated for 40 mins in presence of [gamma33P]ATP by scintillation counting based radiometry assay relative to control
[10] = target: LIM domain kinase 2 (Homo sapiens) (UniProt P53671); experiment: Inhibition of recombinant human LIMK2 assessed as residual activity after 10 uM by scintillation counting based radiometry assay relative to control
[11] = target: STE20-like serine/threonine-protein kinase (Homo sapiens) (UniProt Q9H2G2); experiment: Inhibition of recombinant human SLK (1 to 373 residues) assessed as residual activity at 10 uM using RLGRDKYKTLRQIRQ as substrate incubated for 40 mins in presence of [gamma33P]ATP by scintillation counting based radiometry assay relative to control
[12] = target: Serine/threonine-protein kinase PAK 4 (Homo sapiens) (UniProt O96013); experiment: Inhibition of recombinant human PAK4 (295 to end residues) assessed as residual activity at 10 uM using myelin basic protein as substrate measured after 40 mins in presence of [gamma33P]ATP by scintillation counting based radiometry assay relative to control
[13] = target: Serine/threonine-protein kinase Chk2 (Homo sapiens) (UniProt O96017); experiment: Inhibition of recombinant human CHK2 (5 to end residues) assessed as residual activity at 10 uM using KKKVSRSGLYRSPSMPENLNRPR as substrate incubated for 40 mins in presence of [gamma-33ATP] by scintillation counting based radiometry assay relative to control
Sequence of Serine/threonine-protein kinase Chk2 (Homo sapiens) (O96017 whole entry): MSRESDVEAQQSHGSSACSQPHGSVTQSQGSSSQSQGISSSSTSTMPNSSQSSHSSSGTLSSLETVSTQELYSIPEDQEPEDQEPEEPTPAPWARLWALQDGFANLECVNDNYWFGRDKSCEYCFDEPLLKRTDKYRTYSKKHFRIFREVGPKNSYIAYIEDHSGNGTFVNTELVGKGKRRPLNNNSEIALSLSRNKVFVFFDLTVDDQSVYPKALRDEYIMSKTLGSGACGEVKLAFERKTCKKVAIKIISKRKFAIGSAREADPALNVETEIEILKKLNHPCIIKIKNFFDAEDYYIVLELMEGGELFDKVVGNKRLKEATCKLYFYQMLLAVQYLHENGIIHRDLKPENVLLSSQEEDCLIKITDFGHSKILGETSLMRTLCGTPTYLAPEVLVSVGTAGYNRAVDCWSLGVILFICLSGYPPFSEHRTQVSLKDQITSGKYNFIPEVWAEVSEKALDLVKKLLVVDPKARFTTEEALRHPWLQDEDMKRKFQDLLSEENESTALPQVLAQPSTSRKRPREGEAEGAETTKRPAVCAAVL

[14] = target: Dual specificity protein kinase CLK4 (Homo sapiens) (UniProt Q9HAZ1); experiment: Inhibition of recombinant human CLK4 (128 to end residues) assessed as residual activity at 10 uM using YRRAAVPPSPSLSRHSSPHQS(p)EDEEE as substrate incubated 40 mins in presence of [gamma-33ATP] by scintillation counting based radiometry assay relative to control
[15] = target: Casein kinase II subunit alpha (Homo sapiens) (UniProt P68400); experiment: Inhibition of recombinant full length human CK2alpha1 assessed as residual activity at 10 uM using RRRDDDSDDD as substrate incubated 40 mins in presence of [gamma-33ATP] by scintillation counting based radiometry assay relative to control
Sequence of Casein kinase II subunit alpha (Homo sapiens) (P68400 whole entry, looked up): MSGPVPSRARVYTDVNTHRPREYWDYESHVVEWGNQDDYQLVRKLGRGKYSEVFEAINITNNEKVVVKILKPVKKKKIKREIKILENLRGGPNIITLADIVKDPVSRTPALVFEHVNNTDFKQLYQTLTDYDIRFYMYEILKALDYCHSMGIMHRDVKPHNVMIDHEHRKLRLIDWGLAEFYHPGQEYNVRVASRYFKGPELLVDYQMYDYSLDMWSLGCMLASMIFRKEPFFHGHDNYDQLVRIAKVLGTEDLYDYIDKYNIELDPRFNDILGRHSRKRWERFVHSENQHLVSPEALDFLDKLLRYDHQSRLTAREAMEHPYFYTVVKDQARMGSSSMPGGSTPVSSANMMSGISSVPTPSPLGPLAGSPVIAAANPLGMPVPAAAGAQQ

[16] = target: Serine/threonine-protein kinase PRP4 homolog (Homo sapiens) (UniProt Q13523); experiment: Inhibition of recombinant human PRP4 (663 to end residues) assessed as residual activity at 10 uM using casein as substrate incubated for 40 mins in presence of [gamma33P]ATP by scintillation counting based radiometry assay relative to control
[17] = target: Calcium/calmodulin-dependent protein kinase kinase 1 (Homo sapiens) (UniProt Q8N5S9); experiment: Inhibition of recombinant full length human CaMKK1 assessed as residual activity at 10 uM using […] incubated for 40 mins in presence of [gamma-33ATP] by scintillation counting based radiometry assay relative to control
[18] = target: Mitogen-activated protein kinase 10 (Homo sapiens) (UniProt P53779); experiment: Inhibition of human JNK3 assessed as residual activity at 10 uM using peptide as substrate after 40 mins by [gamma-33ATP] radiometric assay relative to control
[19] = target: PAS domain-containing serine/threonine-protein kinase (Homo sapiens) (UniProt Q96RG2); experiment: Inhibition of recombinant human PASK (995 to end residues) assessed as residual activity at 10 uM using KKLNRTLSFAEPG as substrate measured after 40 mins in presence of [gamma33P]ATP by scintillation counting based radiometry assay relative to control
[20] = target: Citron Rho-interacting kinase (Homo sapiens) (UniProt O14578); experiment: Inhibition of recombinant human CRIK assessed as residual activity at 10 uM KKLRRTLSVA as substrate incubated 120 mins in presence of [gamma-33ATP] by scintillation counting based radiometry assay relative to control
[21] = system: Mast/stem cell growth factor receptor Kit (Homo sapiens), P10721 [D816V]; experiment: Inhibition of recombinant human C-Kit D816V mutant (544 to end residues) assessed as residual activity at 10 uM poly(Glu, Tyr) 4:1 as substrate incubated 40 mins in presence of [gamma-33ATP] by scintillation counting based radiometry assay relative to control

## C[C@@H](c1ccccc1)n1nnc2cnc3ccc(-c4cnc5[nH]ccc5c4)cc3c21
[1]
  Activity: 4%
[2]
  Activity: 93%
[3]
  Activity: 91%
[4]
  Activity: 84%
[5]
  Activity: 74%
[6]
  Activity: 63%
[7]
  IC50: > 10 µM
[8]
  Activity: 2%
[9]
  Activity: 90%
[10]
  Activity: 56%
[11]
  Activity: 75%
[12]
  Activity: 88%
[13]
  Activity: 57%
[14]
  Activity: 46%
[15]
  Activity: 68%
[16]
  Activity: 86%
[17]
  Activity: 67%
[18]
  Activity: 47%
[19]
  Activity: 30%
[20]
  Activity: 80%
[21]
  Activity: 86%
